Data taken from ChEMBL document CHEMBL1149392, “PTP-1B inhibitors: cyclopenta[d][1,2]-oxazine derivatives” (Bioorg Med Chem Lett, 2006).
Calls of active or inactive are those of the source. No cut-off for these calls is given here.

Legend:
[1] = biological target: T1, Tyrosine-protein phosphatase non-receptor type 1 (Homo sapiens) (UniProt P18031); assay: Inhibitory activity against recombinant human PTP1B at 10 uM
T1 sequence (whole entry): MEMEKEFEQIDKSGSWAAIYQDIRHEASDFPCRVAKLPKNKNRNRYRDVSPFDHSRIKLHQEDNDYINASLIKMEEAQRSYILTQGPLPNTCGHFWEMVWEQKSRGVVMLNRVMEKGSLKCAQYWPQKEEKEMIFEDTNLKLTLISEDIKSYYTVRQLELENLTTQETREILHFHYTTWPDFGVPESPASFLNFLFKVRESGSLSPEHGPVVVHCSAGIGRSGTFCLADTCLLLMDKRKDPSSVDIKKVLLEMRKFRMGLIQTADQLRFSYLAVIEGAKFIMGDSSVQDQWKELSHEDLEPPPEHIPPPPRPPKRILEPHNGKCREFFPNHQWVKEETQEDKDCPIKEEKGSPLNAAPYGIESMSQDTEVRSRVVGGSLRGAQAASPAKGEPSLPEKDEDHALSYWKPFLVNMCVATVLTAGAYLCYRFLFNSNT

[2] = biological target: T2, Tyrosine-protein phosphatase non-receptor type 1 (Homo sapiens, UniProt P18031); assay: Inhibitory activity against recombinant human PTP1B
T2 sequence (P18031 whole entry): T1 sequence (whole entry)
Method in brief: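 Recombinant human PTP-1B (0.1 μg) incubated with 20 μM fluorescein diphosphate and compound in 30 mM Tris, 75 mM NaCl, 0.67 mM EDTA, 1 mM DTT, pH 8.0, for 1 h at room temperature. Product fluorescein monophosphate read by fluorescence (ex 485 nm, em 538 nm). IC50 reported.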

[3] = biological target: Serine/threonine-protein phosphatase PP1-gamma catalytic subunit (Homo sapiens, UniProt P36873); assay: Inhibitory activity against Protein phosphatase 1 at 10 uM
Method in brief: (§1)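 Phosphatase selectivity panel using fluorescein diphosphate substrate at 20 μM, the same level as in the PTP-1B assay. Compound tested at a single concentration of 10 μM; percent inhibition of enzyme activity reported.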

[4] = biological target: T3, Receptor-type tyrosine-protein phosphatase C (Homo sapiens) (UniProt P08575); assay: Inhibitory activity against CD45 phosphatase at 10 uM; method in brief: as §1
T3 sequence (whole entry): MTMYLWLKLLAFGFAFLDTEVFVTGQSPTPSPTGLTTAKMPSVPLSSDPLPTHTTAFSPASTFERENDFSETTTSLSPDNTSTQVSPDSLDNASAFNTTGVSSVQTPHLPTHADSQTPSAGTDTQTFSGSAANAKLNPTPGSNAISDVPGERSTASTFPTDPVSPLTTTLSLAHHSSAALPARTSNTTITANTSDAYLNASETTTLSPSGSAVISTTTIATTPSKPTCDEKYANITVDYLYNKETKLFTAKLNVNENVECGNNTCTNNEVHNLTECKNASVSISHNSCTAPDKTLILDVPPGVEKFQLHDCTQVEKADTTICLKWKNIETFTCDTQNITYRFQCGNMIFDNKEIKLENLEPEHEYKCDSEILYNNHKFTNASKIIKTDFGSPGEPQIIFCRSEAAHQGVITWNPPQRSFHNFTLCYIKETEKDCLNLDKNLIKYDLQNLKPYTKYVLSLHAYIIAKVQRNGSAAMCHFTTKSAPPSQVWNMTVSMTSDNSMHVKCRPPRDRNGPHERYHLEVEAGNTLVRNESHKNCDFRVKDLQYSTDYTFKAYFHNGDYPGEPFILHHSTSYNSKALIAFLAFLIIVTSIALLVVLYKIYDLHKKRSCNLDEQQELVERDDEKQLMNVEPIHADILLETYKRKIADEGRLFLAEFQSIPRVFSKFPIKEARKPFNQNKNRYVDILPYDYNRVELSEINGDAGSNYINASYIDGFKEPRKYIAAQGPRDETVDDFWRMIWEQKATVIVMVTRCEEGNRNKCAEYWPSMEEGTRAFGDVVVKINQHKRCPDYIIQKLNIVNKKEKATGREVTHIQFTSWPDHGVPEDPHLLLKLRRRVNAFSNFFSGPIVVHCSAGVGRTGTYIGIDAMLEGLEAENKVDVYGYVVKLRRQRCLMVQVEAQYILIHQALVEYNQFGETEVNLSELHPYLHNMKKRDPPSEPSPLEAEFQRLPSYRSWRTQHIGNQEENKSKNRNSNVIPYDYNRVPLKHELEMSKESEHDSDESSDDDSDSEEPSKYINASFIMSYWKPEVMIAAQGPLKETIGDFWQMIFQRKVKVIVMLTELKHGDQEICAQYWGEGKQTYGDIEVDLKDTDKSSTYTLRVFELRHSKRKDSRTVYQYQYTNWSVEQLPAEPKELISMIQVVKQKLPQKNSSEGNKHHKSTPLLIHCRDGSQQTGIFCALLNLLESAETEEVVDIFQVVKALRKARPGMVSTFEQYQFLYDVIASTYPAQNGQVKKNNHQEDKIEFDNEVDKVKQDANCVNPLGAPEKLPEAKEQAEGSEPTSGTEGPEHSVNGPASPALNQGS

[5] = biological target: Tyrosine-protein phosphatase YopH (Yersinia enterocolitica) (UniProt P15273); assay: Inhibitory activity against YOP protein tyrosine phosphatase at 10 uM
Method in brief: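 Yop phosphatase tested in the nine-phosphatase selectivity panel with 20 μM fluorescein diphosphate as substrate. Inhibitor tested at a single concentration of 10 μM; the value is % inhibition.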

[6] = biological target: T4, M-phase inducer phosphatase 1 (Homo sapiens) (UniProt P30304); assay: Inhibitory activity against cdc25A phosphatase at 10 uM; method in brief: as §1
T4 sequence (whole entry): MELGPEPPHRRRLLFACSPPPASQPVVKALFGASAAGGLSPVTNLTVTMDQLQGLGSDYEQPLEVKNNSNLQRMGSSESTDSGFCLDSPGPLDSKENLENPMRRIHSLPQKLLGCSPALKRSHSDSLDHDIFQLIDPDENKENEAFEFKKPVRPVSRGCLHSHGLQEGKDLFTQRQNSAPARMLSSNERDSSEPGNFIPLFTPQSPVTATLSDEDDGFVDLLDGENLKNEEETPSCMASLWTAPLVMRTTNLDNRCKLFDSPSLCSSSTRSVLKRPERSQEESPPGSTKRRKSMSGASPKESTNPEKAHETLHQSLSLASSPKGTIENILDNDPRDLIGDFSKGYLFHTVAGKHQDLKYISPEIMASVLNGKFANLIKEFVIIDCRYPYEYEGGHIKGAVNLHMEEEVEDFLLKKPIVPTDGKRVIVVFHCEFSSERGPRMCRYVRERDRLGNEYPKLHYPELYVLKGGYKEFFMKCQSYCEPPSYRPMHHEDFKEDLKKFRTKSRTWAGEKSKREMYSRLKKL

[7] = biological target: T5, M-phase inducer phosphatase 2 (Homo sapiens) (UniProt P30305); assay: Inhibitory activity against cdc25B phosphatase at 10 uM; method in brief: as §1
T5 sequence (whole entry): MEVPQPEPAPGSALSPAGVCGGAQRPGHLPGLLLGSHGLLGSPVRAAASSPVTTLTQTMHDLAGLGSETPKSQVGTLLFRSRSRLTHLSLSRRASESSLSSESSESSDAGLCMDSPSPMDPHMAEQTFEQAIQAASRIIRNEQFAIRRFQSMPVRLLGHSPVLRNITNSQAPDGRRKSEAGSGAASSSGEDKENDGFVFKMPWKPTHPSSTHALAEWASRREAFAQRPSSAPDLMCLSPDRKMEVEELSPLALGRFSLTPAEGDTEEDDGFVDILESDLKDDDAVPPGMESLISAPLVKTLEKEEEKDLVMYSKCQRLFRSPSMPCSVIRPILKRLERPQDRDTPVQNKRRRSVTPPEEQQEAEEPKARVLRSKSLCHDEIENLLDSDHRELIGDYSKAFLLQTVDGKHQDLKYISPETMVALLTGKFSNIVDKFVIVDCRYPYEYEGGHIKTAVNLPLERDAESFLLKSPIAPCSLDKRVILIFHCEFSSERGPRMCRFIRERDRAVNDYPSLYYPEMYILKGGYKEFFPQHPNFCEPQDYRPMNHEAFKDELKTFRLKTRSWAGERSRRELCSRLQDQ

[8] = biological target: Dual specificity protein phosphatase 3 (Homo sapiens, UniProt P51452); assay: Inhibitory activity against VH1-related phosphatase VHR at 10 uM; method in brief: as §1
[9] = biological target: Receptor-type tyrosine-protein phosphatase F (Homo sapiens, UniProt P10586); assay: Inhibitory activity against LAR protein tyrosine phosphatase at 10 uM; method in brief: as §1
[10] = Inhibitory activity against protein phosphatase type 2A at 10 uM; method in brief: as §1

Chain of Serine/threonine-protein phosphatase PP1-gamma catalytic subunit (P36873 2-323 limits assumed): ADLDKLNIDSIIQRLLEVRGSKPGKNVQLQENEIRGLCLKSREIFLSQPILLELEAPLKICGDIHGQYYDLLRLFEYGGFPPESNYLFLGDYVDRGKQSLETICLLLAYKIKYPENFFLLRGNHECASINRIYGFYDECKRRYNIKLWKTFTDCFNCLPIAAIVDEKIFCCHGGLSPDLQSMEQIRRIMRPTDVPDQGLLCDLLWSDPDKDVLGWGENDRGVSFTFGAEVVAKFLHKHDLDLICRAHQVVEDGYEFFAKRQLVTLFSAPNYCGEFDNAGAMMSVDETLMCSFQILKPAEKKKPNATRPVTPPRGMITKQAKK
Chain of Receptor-type tyrosine-protein phosphatase F (P10586 whole entry): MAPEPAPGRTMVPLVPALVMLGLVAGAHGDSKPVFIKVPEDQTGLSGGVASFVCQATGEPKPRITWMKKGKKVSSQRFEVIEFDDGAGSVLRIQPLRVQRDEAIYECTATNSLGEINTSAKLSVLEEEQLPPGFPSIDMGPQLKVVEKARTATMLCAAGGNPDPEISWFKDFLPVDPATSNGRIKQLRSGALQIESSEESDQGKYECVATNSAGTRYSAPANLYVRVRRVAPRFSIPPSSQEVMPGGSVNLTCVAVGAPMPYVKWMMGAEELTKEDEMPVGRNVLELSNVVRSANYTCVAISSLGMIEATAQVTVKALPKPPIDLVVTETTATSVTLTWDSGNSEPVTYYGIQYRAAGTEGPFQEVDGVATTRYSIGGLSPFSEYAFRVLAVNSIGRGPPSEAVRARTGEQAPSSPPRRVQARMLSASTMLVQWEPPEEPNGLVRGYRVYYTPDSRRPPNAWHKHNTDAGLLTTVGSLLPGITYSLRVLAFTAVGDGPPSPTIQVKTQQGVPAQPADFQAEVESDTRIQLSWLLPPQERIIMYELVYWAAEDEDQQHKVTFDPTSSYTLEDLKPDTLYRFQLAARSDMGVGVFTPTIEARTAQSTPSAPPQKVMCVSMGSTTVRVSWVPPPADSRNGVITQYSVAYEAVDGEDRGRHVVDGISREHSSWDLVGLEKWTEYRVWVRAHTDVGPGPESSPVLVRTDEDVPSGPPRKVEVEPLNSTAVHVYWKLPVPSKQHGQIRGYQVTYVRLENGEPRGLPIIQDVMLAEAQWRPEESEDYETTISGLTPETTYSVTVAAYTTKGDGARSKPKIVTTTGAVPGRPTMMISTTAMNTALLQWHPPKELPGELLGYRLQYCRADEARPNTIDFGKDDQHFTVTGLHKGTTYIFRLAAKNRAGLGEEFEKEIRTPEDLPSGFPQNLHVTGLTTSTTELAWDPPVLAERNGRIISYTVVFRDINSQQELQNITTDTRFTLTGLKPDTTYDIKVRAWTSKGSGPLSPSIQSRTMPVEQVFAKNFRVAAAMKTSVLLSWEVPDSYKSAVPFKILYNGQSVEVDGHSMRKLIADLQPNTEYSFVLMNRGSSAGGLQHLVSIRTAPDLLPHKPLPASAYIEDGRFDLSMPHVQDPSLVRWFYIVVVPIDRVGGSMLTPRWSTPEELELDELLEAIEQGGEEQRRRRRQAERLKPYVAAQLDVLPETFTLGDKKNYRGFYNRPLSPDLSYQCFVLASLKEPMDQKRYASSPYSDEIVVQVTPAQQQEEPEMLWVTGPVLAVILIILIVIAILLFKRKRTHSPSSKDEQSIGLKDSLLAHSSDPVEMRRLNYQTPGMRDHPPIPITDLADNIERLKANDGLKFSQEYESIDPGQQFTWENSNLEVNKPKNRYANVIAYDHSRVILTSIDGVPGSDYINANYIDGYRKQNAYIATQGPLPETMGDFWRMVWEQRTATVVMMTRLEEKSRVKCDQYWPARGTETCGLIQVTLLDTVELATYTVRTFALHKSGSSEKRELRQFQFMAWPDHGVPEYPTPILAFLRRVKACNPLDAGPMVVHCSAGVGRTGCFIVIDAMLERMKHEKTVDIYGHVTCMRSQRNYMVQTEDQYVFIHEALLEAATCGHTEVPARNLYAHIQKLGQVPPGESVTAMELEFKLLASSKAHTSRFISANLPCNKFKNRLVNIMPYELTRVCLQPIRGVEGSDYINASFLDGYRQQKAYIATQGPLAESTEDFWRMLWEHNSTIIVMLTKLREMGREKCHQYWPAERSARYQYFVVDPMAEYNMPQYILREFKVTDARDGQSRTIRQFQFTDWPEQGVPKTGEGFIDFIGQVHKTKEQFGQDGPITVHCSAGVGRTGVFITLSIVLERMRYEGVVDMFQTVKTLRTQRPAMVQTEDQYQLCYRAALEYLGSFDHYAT
Chain of Tyrosine-protein phosphatase YopH (Yersinia enterocolitica) (P15273 whole entry): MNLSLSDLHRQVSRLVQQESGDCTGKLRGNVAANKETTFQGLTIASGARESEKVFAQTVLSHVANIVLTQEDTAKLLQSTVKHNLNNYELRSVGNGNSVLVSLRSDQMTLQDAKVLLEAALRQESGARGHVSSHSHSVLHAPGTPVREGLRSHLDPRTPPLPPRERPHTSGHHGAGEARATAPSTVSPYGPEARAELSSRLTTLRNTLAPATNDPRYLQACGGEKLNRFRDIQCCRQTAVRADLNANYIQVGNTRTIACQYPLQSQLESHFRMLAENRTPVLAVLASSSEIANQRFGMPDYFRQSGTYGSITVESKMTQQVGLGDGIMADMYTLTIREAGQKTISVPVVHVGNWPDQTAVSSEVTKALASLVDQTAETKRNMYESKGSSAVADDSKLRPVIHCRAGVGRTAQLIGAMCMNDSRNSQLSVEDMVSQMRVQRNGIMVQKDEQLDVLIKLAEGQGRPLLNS
Chain of Dual specificity protein phosphatase 3 (P51452 whole entry, looked up): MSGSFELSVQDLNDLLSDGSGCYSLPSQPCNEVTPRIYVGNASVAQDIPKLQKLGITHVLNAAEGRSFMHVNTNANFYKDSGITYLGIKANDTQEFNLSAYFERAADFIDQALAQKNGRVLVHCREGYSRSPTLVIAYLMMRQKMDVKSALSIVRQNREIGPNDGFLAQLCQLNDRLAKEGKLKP

Structure (SMILES)	inhibition [1]	also measured
CCOC(=O)COc1ccc(-c2nocc3cccc2-3)cc1	2.1%	
COc1ccc(-c2nocc3cccc2-3)cc1	3%	
COc1ccc(CC(=O)c2ccc3c(-c4ccc(OCC(=O)O)cc4)nocc2-3)cc1	85.5%	IC50 [2]: 5.63 µM
N#Cc1cccc(C(=O)c2ccc3c(-c4ccc(OCC(=O)O)cc4)nocc2-3)c1	inactive	
COc1ccc(O)c(CC(=O)c2ccc3c(-c4ccc(OCC(=O)O)cc4)nocc2-3)c1	48.7%	
CCCCCCCCCCCCCCC(=O)c1ccc2c(-c3ccc(OCC(=O)O)cc3)nocc1-2	101%	IC50 [2]: 0.27 µM
COc1ccc(C(=O)c2ccc3c(-c4ccc(OCC(=O)N5CCN(Cc6ccccc6)CC5)cc4)nocc2-3)cc1	68.8%	IC50 [2]: 5.48 µM
O=C(c1ccc2c(-c3ccc(OC(CCO)C(=O)O)cc3)nocc1-2)C1CCCC1 (configuration not stated)	inactive	
O=C(O)COc1ccc(-c2nocc3c(C(=O)c4cccc(C(F)(F)F)c4)ccc2-3)cc1	68.9%	IC50 [2]: 7.55 µM
COc1ccc(C(=O)c2ccc3c(-c4ccc(O[C@@H](Cc5ccccc5)C(=O)O)cc4)nocc2-3)cc1	80.1%	inhibition [3]: 63.5%; inhibition [4]: 95.7%; inhibition [5]: 96.8%; IC50 [2]: 7.82 µM; inhibition [6]: 10.3%; inhibition [7]: 89.7%; inhibition [8]: -6.83%; inhibition [9]: 17.3%
O=C(O)COc1ccc(-c2nocc3c(C(=O)C4CCCC4)ccc2-3)cc1	15.7%	
COc1ccc(C(=O)c2ccc3c(-c4ccc(OCC(=O)NCCO)cc4)nocc2-3)cc1	inactive	
COc1ccc(-c2nocc3c(C(=O)c4ccc(Cl)cc4Cl)ccc2-3)cc1	101%	IC50 [2]: 3.4 µM
COc1ccc(C(=O)c2ccc3c(-c4ccc(OCC(=O)NCN5CCOCC5)cc4)nocc2-3)cc1	inactive	
COc1cccc(C(=O)c2ccc3c(-c4ccc(OCC(=O)O)cc4)nocc2-3)c1	87.4%	IC50 [2]: 1.96 µM
O=C(O)COc1ccc(-c2nocc3c(C(=O)c4ccc(Cl)cc4Cl)ccc2-3)cc1	38%	
COc1ccc(C(=O)c2ccc3c(-c4cc(Br)c(OCC(=O)O)c(Br)c4)nocc2-3)cc1	101%	inhibition [3]: 106%; inhibition [4]: 100%; inhibition [5]: 101%; inhibition [10]: 41.8%; IC50 [2]: 1.64 µM; inhibition [6]: 40.5%; inhibition [7]: 100%; inhibition [8]: 53.4%; inhibition [9]: 57.7%

Structure (SMILES)	inhibition [1]	also measured
COCCNCc1ccc(C(=O)c2ccc3c(-c4ccc(OCC(=O)O)cc4)nocc2-3)cc1	10.2%	
O=C(O)COc1ccc(-c2nocc3c(C(=O)c4ccco4)ccc2-3)cc1	inactive	
CC(=O)c1ccc2c(-c3ccc(OCC(=O)O)cc3)nocc1-2	inactive	
O=C(O)COc1ccc(-c2noc(-c3ccccc3)c3cccc2-3)cc1	1.1%	
CCOC(=O)/C=C/c1ccc2c(-c3ccc(OCC(=O)O)cc3)nocc1-2	inactive	
O=C(O)COc1ccc(-c2nocc3c(C(=O)CCC4CCCC4)ccc2-3)cc1	42.4%	
O=C(O)COc1ccc(-c2nocc3cccc2-3)cc1	27.4%	
COc1ccc(C(=O)c2ccc3c(-c4ccc(OC(C(=O)O)C(=O)O)cc4)nocc2-3)cc1	3.3%	
COc1ccc(C(=O)c2ccc3c(-c4ccc(OC)cc4)nocc2-3)cc1	32%	
O=C(c1ccc2c(-c3ccc(OC(C(=O)O)C(=O)O)cc3)nocc1-2)C1CCCC1	76.7%	IC50 [2]: 8.19 µM
COc1ccc(C(=O)c2ccc3c(-c4ccc(OCC(=O)O)cc4)noc(C)c2-3)cc1	inactive	
O=C(O)COc1ccc(-c2nocc3c(C(=O)c4ccccc4F)ccc2-3)cc1	11.9%	
COc1ccccc1C(=O)c1ccc2c(-c3ccc(OCC(=O)O)cc3)nocc1-2	3.8%	
O=C(O)COc1ccc(-c2nocc3c(C(=O)c4ccc(Cl)cc4)ccc2-3)cc1	14.3%	
Oc1ccc(-c2nocc3cccc2-3)cc1	18.5%	
Cc1onc(-c2ccc(OCC(=O)O)cc2)c2cccc1-2	inactive	
